Legend:
[1] = Ratio of inhibition of cyclin dependant kinase 2-cyclin E to that of cyclin-dependent kinase 5
Method in brief: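 Selectivity is the cdk2/cyclin E IC50 divided by the cdk5/p25 IC50 (k2/k5). Both IC50s came from six-point triplicate dose–response curves in scintillation proximity assays run at the same final ATP concentration.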

[2] = target: T1, Cyclin-dependent kinase 2/cyclin E1 (Homo sapiens, UniProt P24941); assay: Concentration required for inhibition of cyclin dependant kinase 2-cyclin E was measured by scintillation proximity assay; format: protein-complex assay
Method in brief: (§1)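 Kinase activity was read by scintillation proximity assay against cdk5/p25 and cdk2/cyclin E, with the same final ATP concentration in both assays. ATP Km was measured separately for each enzyme. Each IC50 came from a six-point dose–response curve run in triplicate.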

[3] = target: Cyclin-dependent kinase 5 (Homo sapiens, UniProt Q00535); assay: Concentration required for inhibition of cyclin-dependent kinase 5 was measured by scintillation proximity assay; method in brief: as §1
Chain of Cyclin-dependent kinase 5 (Q00535 whole entry): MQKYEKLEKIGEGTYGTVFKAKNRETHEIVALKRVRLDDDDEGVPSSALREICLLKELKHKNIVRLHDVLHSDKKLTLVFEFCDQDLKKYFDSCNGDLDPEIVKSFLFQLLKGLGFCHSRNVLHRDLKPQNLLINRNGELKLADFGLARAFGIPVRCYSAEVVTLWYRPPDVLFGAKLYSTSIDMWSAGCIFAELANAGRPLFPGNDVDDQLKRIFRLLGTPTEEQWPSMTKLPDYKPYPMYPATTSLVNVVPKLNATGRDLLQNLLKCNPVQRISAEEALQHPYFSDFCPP

[4] = target: T1, Cyclin-dependent kinase 2/cyclin E1; assay: Concentration required for 50% inhibition of cyclin dependant kinase 2-cyclin E was measured by scintillation proximity assay; format: protein-complex assay; method in brief: as §1

Structure (SMILES) | Ratio [1] | IC50 [2] [nM] | IC50 [3] [nM] | IC50 [4] [nM]
O=C(Nc1ccc2ncccc2c1)Nc1ncc(C2CCC2)s1 | 3.8 | 167 | 44 | –
CC(C)c1cnc(NC(=O)Cc2ccccc2)s1 | 1.5 | – | 64 | 98
O=C(Cc1ccccc1)Nc1ncc(-c2ccccc2)s1 | 1.3 | 2000 | 1570 | –
O=C(Nc1ccccc1)Nc1ncc(C2CCC2)s1 | 1.6 | 290 | 183 | –
CC(C)c1cnc(NC(=O)c2ccccc2)s1 | 0.9 | – | 1150 | 1020
CC(C)c1cnc(NC(=O)C(=O)c2ccccc2)s1 | 2.1 | – | 4580 | 9770
O=C(Cc1ccccc1)Nc1ncc(C2CCCC2)s1 | 2.4 | 155 | 64 | –
O=C(Cn1ccc2ccccc21)Nc1ncc(C2CCC2)s1 | 2.1 | 100 | 48 | –
CCCCCc1cnc(NC(=O)Cc2ccccc2)s1 | 1.2 | 4120 | 3270 | –
O=C(Nc1ncc(C2CCC2)s1)Nc1cccc2c[nH]nc12 | 3.4 | 650 | 190 | –
CN(C)c1cnc(NC(=O)Cc2ccccc2)s1 | 1.2 | 4810 | 3990 | –
CC(C)c1cnc(NC(=O)Oc2ccccc2)s1 | 0.6 | – | 1600 | 980
CCc1cnc(NC(=O)Cc2ccccc2)s1 | 0.7 | – | 621 | 412
O=C(Nc1ccc2cnccc2c1)Nc1ncc(C2CCC2)s1 | 4 | 176 | 44 | –
CC(C)C(=O)Nc1ncc(C(C)C)s1 | 1 | 318 | 321 | –
O=C(Cc1ccccc1)Nc1ncc(C2=CCCC2)s1 | 1 | 6510 | 6530 | –
CC(=O)c1cnc(NC(=O)Cc2ccccc2)s1 | 0.6 | 4600 | 7670 | –
CSc1cnc(NC(=O)Cc2ccccc2)s1 | 1.2 | 105 | 91 | –
O=C(Cc1ccccc1)Nc1ncc(C2CCCCC2)s1 | 2.6 | 997 | 390 | –
O=C(Cc1ccccc1)Nc1ncc(Br)s1 | 0.5 | 480 | 900 | –
O=C(Nc1ncc(C2CCC2)s1)Nc1cccc2[nH]nnc12 | 2.6 | – | – | –
CC(C)c1cnc(NC(=O)Nc2ccccc2)s1 | 2.6 | – | 102 | 265

Second part, the compound after the results:

Ratio [1] | IC50 [2] [nM] | IC50 [3] [nM] | IC50 [4] [nM] | Structure (SMILES)
– | 106 | 41 | – | O=C(Nc1ncc(C2CCC2)s1)Nc1cccc2nn[nH]c12
11 | 55 | 5 | – | O=C(Nc1ncc(C2CCC2)s1)Nc1cccc2ccncc12
2.5 | 40 | 16 | – | O=C(Cc1c[nH]c2ccccc12)Nc1ncc(C2CCC2)s1
4.7 | 33 | 7 | – | O=C(Cc1ccc2[nH]cnc2c1)Nc1ncc(C2CCC2)s1
12 | 96 | 8 | – | O=C(Nc1ncc(C2CCC2)s1)Nc1cccc2cnccc12
3 | 74 | 25 | – | O=C(Cc1ccccc1)Nc1ncc(C2CCC2)s1
3.3 | 43 | 13 | – | O=C(Nc1ncc(C2CCC2)s1)Nc1cccc2ncccc12
2.2 | 26 | 13 | – | Cc1cc2ncn(CC(=O)Nc3ncc(C4CCC4)s3)c2cc1C
5.4 | 70 | 13 | – | O=C(Cc1cccc2cnccc12)Nc1ncc(C2CCC2)s1
1.3 | 16 | 12 | – | Cc1nc2ccc(CC(=O)Nc3ncc(C4CCC4)s3)cc2s1
2.6 | 26 | 10 | – | O=C(Cc1ccc2ncccc2c1)Nc1ncc(C2CCC2)s1
